Assay results taken from ChEMBL document CHEMBL5647697, “Akt inhibition synergizes with polycomb repressive complex 2 inhibition in the treatment of multiple myeloma” (2019).
Activity calls are given as the source filed them. The calls are words filed in the database; no cut-off is given here.

Key:
[1] = biological target: Serine/threonine-protein kinase AKT (Homo sapiens) (UniProt P31751+Q9Y243+P31749); assay: Inhibition of Akt phosphorylation in human NCI-H929 cells at 0.3 to 5 micromol/L for 6 to 48 hrs by Western blot analysis; format: cell-based; conditions: dose 0.3-5 µmol/L, time 6-48 hrs
Serine/threonine-protein kinase AKT (Homo sapiens), sequence (P31749 whole entry, looked up): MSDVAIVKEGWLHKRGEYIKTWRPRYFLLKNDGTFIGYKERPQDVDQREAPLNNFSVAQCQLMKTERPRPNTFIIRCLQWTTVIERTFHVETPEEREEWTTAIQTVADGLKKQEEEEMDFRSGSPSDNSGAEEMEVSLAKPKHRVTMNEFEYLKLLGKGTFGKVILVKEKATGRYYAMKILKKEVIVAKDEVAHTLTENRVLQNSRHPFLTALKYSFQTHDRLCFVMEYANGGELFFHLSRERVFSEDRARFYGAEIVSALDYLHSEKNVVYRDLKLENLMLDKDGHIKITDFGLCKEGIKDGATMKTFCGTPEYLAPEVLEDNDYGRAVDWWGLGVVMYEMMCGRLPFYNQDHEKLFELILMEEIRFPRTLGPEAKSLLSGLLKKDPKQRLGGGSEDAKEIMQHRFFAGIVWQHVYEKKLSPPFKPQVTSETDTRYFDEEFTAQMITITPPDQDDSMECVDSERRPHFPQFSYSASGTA
Serine/threonine-protein kinase AKT (Homo sapiens), sequence (P31751 whole entry, looked up): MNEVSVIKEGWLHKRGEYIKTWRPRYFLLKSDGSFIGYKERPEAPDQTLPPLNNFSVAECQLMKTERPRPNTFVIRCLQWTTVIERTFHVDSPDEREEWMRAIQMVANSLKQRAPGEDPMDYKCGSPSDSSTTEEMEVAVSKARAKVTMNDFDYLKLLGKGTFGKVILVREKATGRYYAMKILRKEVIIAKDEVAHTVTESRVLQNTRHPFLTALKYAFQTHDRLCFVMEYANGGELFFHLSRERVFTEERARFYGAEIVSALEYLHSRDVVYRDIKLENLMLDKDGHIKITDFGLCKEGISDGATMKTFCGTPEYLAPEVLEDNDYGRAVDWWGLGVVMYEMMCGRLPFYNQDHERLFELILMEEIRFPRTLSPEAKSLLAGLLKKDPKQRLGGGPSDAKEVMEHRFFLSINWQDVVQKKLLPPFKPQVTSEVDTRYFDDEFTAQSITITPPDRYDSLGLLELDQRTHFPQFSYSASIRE
Serine/threonine-protein kinase AKT (Homo sapiens), sequence (Q9Y243 whole entry, looked up): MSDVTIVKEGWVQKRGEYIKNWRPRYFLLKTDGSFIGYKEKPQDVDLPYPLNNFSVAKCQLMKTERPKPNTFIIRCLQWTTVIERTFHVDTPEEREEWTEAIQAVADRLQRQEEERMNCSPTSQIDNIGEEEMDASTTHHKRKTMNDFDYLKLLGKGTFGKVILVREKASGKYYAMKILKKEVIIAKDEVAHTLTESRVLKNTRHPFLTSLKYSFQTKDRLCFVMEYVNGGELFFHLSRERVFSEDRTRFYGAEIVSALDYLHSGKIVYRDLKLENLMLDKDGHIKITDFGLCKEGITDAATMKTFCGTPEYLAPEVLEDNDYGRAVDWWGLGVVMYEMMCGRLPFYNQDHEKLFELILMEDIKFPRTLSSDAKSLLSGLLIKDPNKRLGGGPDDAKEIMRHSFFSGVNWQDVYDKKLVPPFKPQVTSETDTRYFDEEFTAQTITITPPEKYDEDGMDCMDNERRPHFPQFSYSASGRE
Procedure, shortened: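 MM.1S and H929 cells were treated with graded doses for 48 h, or with 5 μmol/L for the stated times. Lysates were immunoblotted, with GAPDH, total Akt and H3 as loading controls.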

NCI-H929 [2] = assay: Upregulation of BIM mRNA expression in human NCI-H929 cells at 1 micromol/L after 24 hrs by qRT-PCR analysis; format: functional, cell-based; conditions: dose 1.0 µmol/L
Procedure, shortened: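 Cells were exposed to 1 μmol/L TAS-117 for 24 h. mRNA of FOXO3, FOXO4, BIM and CDKN1B was measured by qRT-PCR in H929 cells. Fold change is relative to the untreated control after normalization to GAPDH. Data are SD of triplicates.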

NCI-H929 [3] = assay: Induction of apoptosis in human NCI-H929 cells assessed as late apoptotic cells preincubated in presence of 5 micromol/L UNC1999 for 48 hrs followed by compound addition at 2 micromol/L incubated for 12 hrs by annexin V/PI staining based flow cytometry (reference value: […]%); format: functional; conditions: dose 2 µmol/L
OPM-2 = assay: Synergistic activity against human OPM-2 cells assessed as combination index preincubated in presence of 1.25 uM UNC1999 for 72 hrs followed by compound addition at 5 uM incubated for 48 hrs by MTT assay; format: functional
NCI-H929 [4] = assay: Induction of apoptosis in human NCI-H929 cells assessed as early apoptotic cells at 5 micromol/L incubated for 48 hrs by annexin V/PI staining based flow cytometry (reference value: 0.37%); format: functional; conditions: dose 5 µmol/L, at 5 µM
MM1.S = assay: Synergistic activity against human MM.1S cells assessed as combination index […] at 0.25 uM incubated for 48 hrs by MTT assay; format: functional
Procedure, shortened: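 Cells were exposed to the EZH2/EZH1 inhibitor (UNC1999 or GSK126) for 72 h in total, with the Akt inhibitor added for the last 48 h. Viability was read by MTS assay relative to untreated control cells, in triplicate. The combination index for each dose pair came from isobologram analysis.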

`C[C@]1(O)C[C@@](N)(c2ccc(-c3nc4n(c3-c3ccccc3)COc3ccncc3-4)cc2)C1` [PIFUSERTIB] was tested. Which inhibition [1] did it give?
The inhibition was “Active”.

What about the Activity (NCI-H929 [2]) of the same compound?
The Activity was “Active”.

And the Activity (NCI-H929 [3])?
The Activity was 11.3%.

And the CI (OPM-2)?
The CI was 1.743.

What about the Activity (NCI-H929 [4]) of the same compound?
Its Activity is 9.69%.

And the CI (MM1.S)?
Its CI is 0.307.
